Columns and labels:
[1] = tested on: Human immunodeficiency virus 2; assay: Antiviral activity against HIV2 ROD infected in human CEM/0 cells assessed as inhibition of virus-induced cytopathicity after 4 to 5 days; type: functional, organism-based; settings: Human immunodeficiency virus 2, ISOLATE ROD, CCRF-CEM
[2] = tested on: Human immunodeficiency virus 1; assay: Antiviral activity against HIV1 3B infected in human CEM/0 cells assessed as inhibition of virus-induced cytopathicity after 4 to 5 days; type: functional, organism-based; settings: Human immunodeficiency virus 1, 3B, CCRF-CEM
[3] = tested on: Human immunodeficiency virus 2; assay: Antiviral activity against HIV2 ROD infected in human CEM/TK- cells assessed as inhibition of virus-induced cytopathicity after 4 to 5 days; type: functional, organism-based; settings: Human immunodeficiency virus 2, ISOLATE ROD
[4] = Cytotoxicity against human CEM/0 cells; type: cell-based, CCRF-CEM
Summary of the method: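 Proliferation of CEM cells measured by Coulter particle counting across a range of compound concentrations. CC50 is the concentration inhibiting cell proliferation by 50%.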

[5] = tested on: Moloney murine sarcoma virus; assay: Antiviral activity against murine sarcoma virus infected in murine C3H/3T3 cells assessed as inhibition of virus-induced cell transformation

Row | EC50 [1] [µM] | EC50 [2] [µM] | EC50 [3] [µM] | EC50 [5] [µM] | Structure (SMILES) | CC50 [4] [µM]
1 | 0.86 | 1.1 | 1.9 | 5.3 | COC(=O)[C@H](C)N[P@@](=O)(OC[C@@H]1C=C[C@H](n2cc(C)c(=O)[nH]c2=O)O1)Oc1ccc(OC)cc1 | 235
2 | 0.16 | 0.15 | 0.13 | 0.53 | COC(=O)[C@H](C)N[P@](=O)(OC[C@@H]1C=C[C@H](n2cc(C)c(=O)[nH]c2=O)O1)Oc1cccc2ccccc12 | 70
3 | 1.3 | 1.3 | 2.9 | 4 | COC(=O)[C@H](C)N[P@@](=O)(OC[C@@H]1C=C[C@H](n2cc(C)c(=O)[nH]c2=O)O1)Oc1ccccc1C | > 250
4 | 0.46 | 0.82 | 2.1 | 1.8 | COC(=O)[C@H](C)N[P@@](=O)(OC[C@@H]1C=C[C@H](n2cc(C)c(=O)[nH]c2=O)O1)Oc1ccc(C)cc1 | > 250
5 | 0.14 | 0.12 | 0.032 | 1.8 | COC(=O)[C@H](C)N[P@](=O)(OC[C@@H]1C=C[C@H](n2cc(C)c(=O)[nH]c2=O)O1)Oc1ccc(C)cc1 | 79
6 | 0.75 | 0.84 | 132 | 2.5 | Cc1cn([C@H]2C=C[C@@H](CO)O2)c(=O)[nH]c1=O [STAVUDINE] | > 250
7 | 0.14 | 0.15 | 0.048 | 2 | COC(=O)[C@H](C)N[P@](=O)(OC[C@@H]1C=C[C@H](n2cc(C)c(=O)[nH]c2=O)O1)Oc1ccc(OC)cc1 | 77
8 | 1.1 | 1.3 | 1.9 | 9.8 | COC(=O)[C@H](C)N[P@](=O)(OC[C@@H]1C=C[C@H](n2cc(C)c(=O)[nH]c2=O)O1)Oc1ccccc1C | > 250
9 | 0.45 | 0.12 | 0.25 | 0.72 | COC(=O)[C@H](C)N[P@@](=O)(OC[C@@H]1C=C[C@H](n2cc(C)c(=O)[nH]c2=O)O1)Oc1cccc2ccccc12 | 107
